Experimental data of several laboratories.
Each line is one published result; the experiments were not run side by side.
Target: B2 bradykinin receptor (BDKRB2, Homo sapiens, UniProt P30411)
Residues used in one study (P30411 1-391): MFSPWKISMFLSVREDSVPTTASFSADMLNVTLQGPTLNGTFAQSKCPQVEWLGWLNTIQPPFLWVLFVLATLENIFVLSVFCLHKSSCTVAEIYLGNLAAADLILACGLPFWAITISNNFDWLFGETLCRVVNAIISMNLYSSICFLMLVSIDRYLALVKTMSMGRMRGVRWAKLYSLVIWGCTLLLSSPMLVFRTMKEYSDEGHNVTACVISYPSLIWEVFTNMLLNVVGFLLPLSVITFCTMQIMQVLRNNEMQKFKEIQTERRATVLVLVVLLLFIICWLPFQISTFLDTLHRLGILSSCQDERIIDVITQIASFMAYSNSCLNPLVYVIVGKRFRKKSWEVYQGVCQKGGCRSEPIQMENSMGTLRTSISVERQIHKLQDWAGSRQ

SMILES | effect on | method | tested at | inhibition [%]
COc1ccc(S(=O)(=O)N2CCCCC2)cc1C | ligand displacement | radioligand | 10 µM | < 30
O=C(Nc1cccnn1)N1CCN([C@@H]2CCOc3cc(C(F)(F)F)ccc32)CC1 | cell-free assay | – | 20 µM | 10
CC(C)N1CCC[C@H]1CNC(=O)c1cn(C2CCCC2)c(=O)c2c1c1ccccc1n2C | ligand displacement | radioligand | 10 µM | 11
c1ccc(C(NCCNC(c2ccccc2)c2ccccc2)c2ccccc2)cc1 | cell-free assay | – | 10 µM | 17
CN(CCN1CCC(OC(=O)Nc2ccccc2-c2ccccc2)CC1)C(=O)c1ccc(CN2CCC(C(N)=O)CC2)cc1 | ligand displacement | radioligand | 1 µM | -6
C[C@H](C(=O)N[C@H]1COc2ccccc2[C@@H]1S(C)(=O)=O)c1ccc(F)cc1 | cell-free assay | – | 10 µM | 8
COCc1c(-c2cc3cc(C)cc(OC)c3s2)c2c(N)ncnn2c1CN1CCNC(=O)C1 | ligand displacement | radioligand | 10 µM | 3
CCN(CC)CCCC[C@H](NC(=O)[C@H](CC(C)C)NC(=O)[C@H](C)NC(=O)[C@H](Cc1ccccc1)NC(=O)c1ccc(C(C)(C)C)cc1)C(=O)N[C@@H](CO)C(=O)OC | ligand displacement | radioligand | 10 µM | -7
